Activity calls are given as the source filed them. No cut-off for these calls is given here.
Legend:
[1] = biological target: T1, Bile acid receptor (Homo sapiens) (UniProt Q96RI1); assay: Transactivation of human FXR expressed in human HeLa cells co-expressing BSEP at 3 uM after 24 hrs by dual-glo luciferase reporter gene assay relative to GW4064; type: cell-based
T1 sequence (whole entry): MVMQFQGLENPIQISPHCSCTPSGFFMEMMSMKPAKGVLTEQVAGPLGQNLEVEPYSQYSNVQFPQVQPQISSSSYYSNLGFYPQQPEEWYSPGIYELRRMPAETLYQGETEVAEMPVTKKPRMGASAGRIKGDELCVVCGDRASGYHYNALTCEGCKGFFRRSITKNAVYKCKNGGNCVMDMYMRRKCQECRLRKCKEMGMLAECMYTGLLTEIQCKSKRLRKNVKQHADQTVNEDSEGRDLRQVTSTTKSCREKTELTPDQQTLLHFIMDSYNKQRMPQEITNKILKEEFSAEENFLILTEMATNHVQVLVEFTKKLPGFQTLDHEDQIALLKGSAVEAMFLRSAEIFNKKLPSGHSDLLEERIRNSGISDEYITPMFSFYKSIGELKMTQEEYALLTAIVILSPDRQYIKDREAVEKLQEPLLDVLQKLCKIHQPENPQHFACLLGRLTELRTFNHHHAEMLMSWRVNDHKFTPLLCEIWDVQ
In short: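 Full-length FXR reporter gene assay with constitutively expressed hFXR and hRXR, plus renilla luciferase for normalization and toxicity control. Maximum relative activation is expressed against the reference agonist at 3 µM, set as 100%.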

Bile acid receptor = biological target: T2, Bile acid receptor (Homo sapiens, UniProt Q96RI1); assay: Transactivation of human FXR expressed in human HeLa cells co-expressing BSEP after 24 hrs by dual-glo luciferase reporter gene assay; type: cell-based
T2 sequence (Q96RI1 whole entry): T1 sequence (whole entry)
In short: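 Full-length reporter system with constitutive expression of hFXR and hRXR. A constitutive Renilla luciferase served for normalization and as a toxicity control. Maximum relative activation was expressed against a reference FXR agonist at 3 µM, set as 100%.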

[2] = Lipophilicity, logD of compound at pH 7.4 by LC-MS analysis; type: physicochemical; conditions: buffer
HepG2 = assay: Cytotoxicity against human HepG2 cells at 50 uM after 48 hrs by WST-1 assay; type: cell-based; conditions: hepg2, 48 h
In short: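 HepG2 hepatocarcinoma cells were tested for viability by WST-1 (water-soluble tetrazolium) assay, with concentrations up to 100 µM.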

Rattus norvegicus = organism: Rattus norvegicus; assay: Displacement of [3H]Ro15-4513 from GABAa receptor in Sprague-Dawley rat cerebral cortical membranes up to 10 uM after 1 hr by scintillation counting

SMILES	max activation [1]	EC50 (Bile acid receptor; read-out: EC50)	other results
Cc1ccc2nc(-c3ccc(-c4ccccc4)cc3)c(NCc3ccccc3)n2c1	17%	81 nM	
Cc1ccc2nc(-c3ccc(F)c(Cl)c3)c(NCc3ccccc3)n2c1	54%	26 nM	
Cc1cccc(-c2nc3ccc(C)cn3c2NCc2ccccc2)c1	14%	180 nM	
Cc1ccc2nc(-c3cccnc3)c(NCc3ccccc3)n2c1	17%	520 nM	
CC(C)c1onc(-c2c(Cl)cccc2Cl)c1COc1ccc(/C=C/c2cccc(C(=O)O)c2)c(Cl)c1			logD ([2]; read-out: logD): 1.01; Activity (HepG2): Toxic
Cc1ccc2nc(Cc3ccccc3)c(NCc3ccccc3)n2c1	inactive		EC50 (Bile acid receptor; hela): Not Active
Cc1ccc2nc(-c3cc(Cl)ccn3)c(NCc3ccccc3)n2c1	27%	1.5 nM	
Cc1ccc2nc(-c3ccc(Cl)cn3)c(NCc3ccccc3)n2c1	46%	7.4 nM	
Cc1ccc2nc(-c3ccccc3C)c(NCc3ccccc3)n2c1	35%	260 nM	
Cc1ccc2nc(/C=C/c3ccccc3)c(NCc3ccccc3)n2c1	13%	1160 nM	
CC[C@H]1[C@@H](O)[C@@H]2[C@H](CC[C@]3(C)[C@@H]([C@H](C)CCC(=O)O)CC[C@@H]23)[C@@]2(C)CC[C@@H](O)C[C@@H]12 [OBETICHOLIC ACID]			logD ([2]; read-out: logD): 0.81; Activity (HepG2): Toxic
Cc1ccc2nc(CCc3ccccc3)c(NCc3ccccc3)n2c1	12%	310 nM	
Fc1ccc2nc(-c3cccs3)c(NCc3ccccc3)n2c1	inactive		EC50 (Bile acid receptor; hela): Not Active
Cc1ccc2nc(-c3ccc(Cl)cc3)c(NCc3ccccc3)n2c1	14%	240 nM	
COc1cccc(-c2nc3ccc(C)cn3c2NCc2ccccc2)c1	16%	250 nM	
Cc1ccc2nc(-c3ccc(Br)cc3)c(NCc3ccccc3)n2c1	14%	430 nM	
Cc1ccc2nc(-c3cccs3)c(NCCCCc3ccccc3)n2c1	17%	750 nM	
Cc1ccc2nc(-c3cccs3)c(N[C@H](C)c3ccccc3)n2c1	14%	3200 nM	
Cc1ccc2nc(-c3ccsc3)c(NCc3ccccc3)n2c1	17%	830 nM	

SMILES	max activation [1]	EC50 (Bile acid receptor; read-out: EC50)	other results
Cc1ccc2nc(-c3ccccn3)c(NCc3ccccc3)n2c1	19%		inhibition (Rattus norvegicus): inactive
Cc1ccc2nc(-c3cccc(Cl)c3)c(NCc3ccccc3)n2c1	20%	16 nM	
COc1ccc2nc(-c3cccs3)c(NCc3ccccc3)n2c1	18%	830 nM	
Cc1ccc2nc(C3CCCCC3)c(NCc3ccccc3)n2c1	inactive		EC50 (Bile acid receptor; hela): Not Active
Cc1ccc2nc(-c3ccc(F)cc3)c(NCc3ccccc3)n2c1	21%	170 nM	
Cc1ccc2nc(-c3cccs3)c(NCc3ccccc3)n2c1	15%	540 nM	
Clc1ccc2nc(-c3cccs3)c(NCc3ccccc3)n2c1	26%	160 nM	
c1ccc(CNc2c(-c3cccs3)nc3cnccn23)cc1	inactive		EC50 (Bile acid receptor; hela): Not Active
CCc1ccn2c(NCc3ccccc3)c(-c3cccs3)nc2c1	16%	1200 nM	
Cc1ccc2nc(-c3ccoc3)c(NCc3ccccc3)n2c1	16%	1900 nM	
Cc1ccc2nc(-c3cccs3)c(N[C@@H](C)c3ccccc3)n2c1	12%	1300 nM	
Cc1ccc2nc(-c3ccco3)c(NCc3ccccc3)n2c1	17%	560 nM	
FC(F)(F)c1ccc2nc(-c3cccs3)c(NCc3ccccc3)n2c1	14%	460 nM	
Cc1ccc2nc(-c3ccc4ccccc4c3)c(NCc3ccccc3)n2c1	18%	210 nM	
Cc1ccc2nc(-c3ccccc3Cl)c(NCc3ccccc3)n2c1	inactive		EC50 (Bile acid receptor; hela): Not Active
Cc1ccc(CNc2c(-c3cccs3)nc3ccc(C)cn23)cc1	14%	220 nM	
Cc1ccc2nc(-c3cccn3C)c(NCc3ccccc3)n2c1	17%	1100 nM	
Cc1ccc2nc(-c3cccs3)c(NCCCc3ccccc3)n2c1	18%	230 nM	
Cc1ccc2nc(-c3ccc4c(c3)OCCO4)c(NCc3ccccc3)n2c1	15%	170 nM	

SMILES	max activation [1]	EC50 (Bile acid receptor; read-out: EC50)	other results
c1ccc(CNc2c(-c3cccs3)nc3ccc(-c4ccccc4)cn23)cc1	17%	200 nM	
Cc1ccc(-c2nc3ccc(C)cn3c2NCc2ccccc2)cc1	14%	130 nM	
Cc1cccc2nc(-c3cccs3)c(NCc3ccccc3)n12	inactive		EC50 (Bile acid receptor; hela): Not Active
Cc1ccc2nc(-c3nc(C)cs3)c(NCc3ccccc3)n2c1	19%	220 nM	
Cc1ccc2nc(-c3cccc(Cl)n3)c(NCc3ccccc3)n2c1	31%	80 nM	
Cc1ccc2nc(-c3ccncc3)c(NCc3ccccc3)n2c1	15%	2000 nM	
Cc1ccc2nc(-c3cccs3)c(Cc3ccccc3)n2c1	12%	810 nM	
COc1ccc(-c2nc3ccc(C)cn3c2NCc2ccccc2)cc1OC	16%	910 nM	
Cc1ccc2nc(-c3cccs3)c(NCCc3ccccc3)n2c1	12%	1000 nM	
COc1ccc(-c2nc3ccc(C)cn3c2NCc2ccccc2)cc1	16%	1270 nM	
Cc1ccc2nc(-c3ccccc3)c(NCc3ccccc3)n2c1	16%	280 nM	
Brc1ccc2nc(-c3cccs3)c(NCc3ccccc3)n2c1	14%	500 nM	
C[C@H](CCC(=O)O)[C@H]1CC[C@H]2[C@@H]3[C@H](O)C[C@@H]4C[C@H](O)CC[C@]4(C)[C@H]3CC[C@]12C [CHENODIOL]			logD [2]: 0.53
COc1ccc(CNc2c(-c3cccs3)nc3ccc(C)cn23)cc1	14%	170 nM	
O=C(O)c1ccn2c(NCc3ccccc3)c(-c3cccs3)nc2c1	inactive		EC50 (Bile acid receptor; hela): Not Active
Cc1ccc2nc(-c3cnccn3)c(NCc3ccccc3)n2c1	18%	1200 nM	
Cc1ccc2nc(-c3ccc(Cl)c(Cl)c3)c(NCc3ccccc3)n2c1	19%	24 nM	
c1ccc(CNc2c(-c3cccs3)nc3ccccn23)cc1	14%	4000 nM	
